Data on 19 molecules can be found in ChEMBL document CHEMBL1133633, “Anti-Helicobacter pylori agents. 4. 2-(Substituted guanidino)-4-phenylthiazoles and some structurally rigid derivatives” (2000).

Converted amounts (≈) assume the structure as drawn. A value given as a limit tells only on which side of the number the result lay.

The subject of assay [1] is Helicobacter pylori. In words: The lowest drug concentration that inhibited macroscopic colonial growth against Helicobacter pylori;value ranges from 6.25-50. It is filed as functional. The method, boiled down: (§1)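 Agar dilution. Strains were precultured 3 days at 37 °C on Brucella agar with 3% horse serum and 2% starch, then suspended in buffered saline to McFarland No. 1. A 10²-fold dilution was spotted by multipoint replicator onto Brucella agar with 7% lysed horse blood carrying serial 2-fold drug dilutions. Plates were incubated 3 days at 37 °C under 10% CO₂. MIC is the lowest concentration preventing macroscopic colonial growth. Mean and range come from 10 strains: 8001, 8003, 8004, 8007, 8008, 8009, 8011, 9005, FP1530 and FP1532.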

Assay [2] has as its system Helicobacter pylori. Briefly: Determined the lowest drug concentration that inhibited macroscopic colonial growth against Helicobacter pylori. The format is functional. The method, boiled down:
as §1

For a further assay, the species on record is Cavia porcellus. Briefly: Inhibition of histamine stimulated chronotropic response in isolated guinea pig right atrium (1*10e-6 g/mL). The format is functional, Cardiac atrium. The method, boiled down:
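Guinea pig right atrial strip, under 0.3-0.6 g initial tension in Tyrode solution at 30 °C, gassed with 95% O₂-5% CO₂; beating rate recorded by transducer. Histamine hydrochloride (1 × 10^-6 g/mL) raised rate. Test compound (1 × 10^-6 g/mL) was added 30 min after histamine washout. Percent inhibition compares histamine-induced rate increases before and 30 min after dosing.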

The subject of a further assay is Rattus norvegicus. Briefly: Inhibition of histamine stimulated gastric acid secretion in lumen perfused stomach of anesthetized rats (1 mg/kg iv). The format is functional. In short, it runs like this: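 Male Sprague-Dawley rats (~250 g), fasted 24 h, anesthetized with urethane 1.25 g/kg ip. The opened stomach was lumen-perfused with saline, and the perfusate was titrated with 25 mM NaOH by autotitrator. Inhibition of histamine-stimulated acid output was measured after 1 mg/kg iv dosing; n = 2.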

The test system of assay [3] is Helicobacter pylori. Briefly: The lowest drug concentration that inhibited macroscopic colonial growth against Helicobacter pylori; value ranges from 0.39-0.78. The format is functional. The method, boiled down: as §1
In assay [4] the test system is Helicobacter pylori. Briefly: The lowest drug concentration that inhibited macroscopic colonial growth against Helicobacter pylori. The format is functional. In short, it runs like this: as §1
The test system of assay [5] is Helicobacter pylori. Briefly: The lowest drug concentration that inhibited macroscopic colonial growth against Helicobacter pylori; value ranges from 0.2-0.78. The format is functional. The method, boiled down: as §1
Assay [6] concerns Helicobacter pylori. Briefly: The lowest drug concentration that inhibited macroscopic colonial growth against Helicobacter pylori; Value ranges from 6.25-50. It is filed as functional. In short, it runs like this:
as §1

The subject of assay [7] is Helicobacter pylori. In words: The lowest drug concentration that inhibited macroscopic colonial growth against Helicobacter pylori; value ranges from 6.25-25. The format is functional. The method, boiled down:
as §1

Assay [8] relates to Helicobacter pylori. In words: The lowest drug concentration that inhibited macroscopic colonial growth against Helicobacter pylori; value ranges from 0.0125-0.1. The format is functional. In short, it runs like this: as §1
Assay [9] deals with Helicobacter pylori. In words: The lowest drug concentration that inhibited macroscopic colonial growth against Helicobacter pylori; value ranges from 0.00625-0.05. It is filed as functional. In short, it runs like this: as §1
Assay [10] relates to Helicobacter pylori. In words: The lowest drug concentration that inhibited macroscopic colonial growth against Helicobacter pylori; value ranges from 0.78-6.25. It is filed as functional. In short, it runs like this:
as §1

The test system of assay [11] is Helicobacter pylori. Briefly: The lowest drug concentration that inhibited macroscopic colonial growth against Helicobacter pylori; Value ranges from 12.5-100. The format is functional. In short, it runs like this: as §1
For assay [12], the system named is Helicobacter pylori. Briefly: The lowest drug concentration that inhibited macroscopic colonial growth against Helicobacter pylori; value ranges from 3.13-50. The format is functional. In short, it runs like this:
as §1

The next assay has as its system Neisseria gonorrhoeae. In words: Antimicrobial activity was measured against Neisseria gonorrhoeae organism. The format is functional.
Another assay has as its system Clostridioides difficile. In words: Antimicrobial activity was measured against Clostridium difficile organism. It is filed as functional.
The next assay deals with Clostridium perfringens. In words: Antimicrobial activity was measured against Clostridium perfringens organism. It is filed as functional.
A further assay relates to Neisseria meningitidis. Briefly: Antimicrobial activity was measured against Neisseria meningitidis organism. It is filed as functional.
Assay [13] has as its system Campylobacter jejuni. In words: Antimicrobial activity was measured against Campylobacter jejuni organism. It is filed as functional.
Assay [14] concerns Bacteroides fragilis. Briefly: Antimicrobial activity was measured against Bacteroides fragilis. The format is functional, organism-based.
Assay [15] relates to Helicobacter pylori. In words: Antimicrobial activity was measured against Helicobacter pylori organism. It is filed as functional, organism-based. In short, it runs like this: as §1
Assay [16] concerns Helicobacter pylori. In words: The lowest drug concentration that inhibited macroscopic colonial growth against Helicobacter pylori; Value ranges from 25-100. The format is functional. The method, boiled down:
as §1

Assay [17] relates to Helicobacter pylori. In words: The lowest drug concentration that inhibited macroscopic colonial growth against Helicobacter pylori; value ranges from 0.0030-0.05. The format is functional. The method, boiled down: as §1
The test system of assay [18] is Bacteroides fragilis. Briefly: Antimicrobial activity was measured against Bacteroides fragilis organism. It is filed as functional.
The test system of assay [19] is Campylobacter jejuni. Briefly: Antimicrobial activity was measured against Campylobacter jejuni organism. range is between is(12.5-50). The format is functional.

`CC(=O)NCc1cccc(-c2csc(NC(=N)NCCc3c[nH]cn3)n2)c1`: the MIC (usually the lowest concentration that inhibits growth of the organism) in the assay with Helicobacter pylori [1] worked out at 27 µg/mL (≈ 70.4 µM).

For `CC[C@H]1OC(=O)[C@H](C)[C@@H](O[C@H]2C[C@@](C)(OC)[C@@H](O)[C@H](C)O2)[C@H](C)[C@@H](O[C@@H]2O[C@H](C)C[C@H](N(C)C)[C@H]2O)[C@](C)(OC)C[C@@H](C)C(=O)[C@H](C)[C@@H](O)[C@]1(C)O` [CLARITHROMYCIN], in the assay on Helicobacter pylori [2], the minimum inhibitory concentration (MIC) was 0.057 µg/mL (≈ 0.0762 µM).

Turning to `CC(=O)NCc1cccc(-c2csc(NC(=N)NCCOc3ccccc3)n2)c1`, the Inhibition (usually the change of the read-out against control, counted positive when it falls) in the assay listed under Cavia porcellus is listed as 52%; with Rattus norvegicus it was 18%. Further, the MIC in the assay with Helicobacter pylori [3] stood at 0.49 µg/mL (≈ 1.2 µM).

The molecule `CC/N=C(\N)Nc1nc(-c2cccc(CNC(C)=O)c2)cs1` yielded a minimum inhibitory concentration (MIC) against Helicobacter pylori [4] of 3.6 µg/mL (≈ 11.3 µM).

Take `COc1ccc(CC/N=C(\N)Nc2nc(-c3cccc(CNC(C)=O)c3)cs2)cc1`: the results for the Inhibition in the assay filed under Cavia porcellus and with Rattus norvegicus were 34% and 10%, respectively. In the assay with Helicobacter pylori [5], this molecule displayed a minimal inhibitory concentration (MIC) of 0.32 µg/mL (≈ 0.756 µM).

In the assay with Helicobacter pylori [6], `CCCC/N=C(\N)Nc1nc2c(s1)CSc1ccc(CNC(C)=O)cc1-2` gave an MIC of 22 µg/mL (≈ 56.5 µM).

The molecule `CC(=O)NCc1cccc(-c2csc(NC(=N)NCCC#N)n2)c1` returned an MIC with Helicobacter pylori [7] of 19.3 µg/mL (≈ 56.4 µM).

Consider `CC(=O)NCc1cccc(-c2csc(NC(=N)NCCc3ccccc3)n2)c1`, for which it took 0.037 µg/mL (≈ 0.094 µM) to inhibit growth in the assay with Helicobacter pylori [8] (MIC). Further, the Inhibition in the assay filed under Cavia porcellus amounted to 65%; with Rattus norvegicus, 59%.

For the molecule `CC(=O)NCc1cccc(-c2csc(NC(=N)NCc3ccccc3)n2)c1`, the values for the Inhibition in the assay listed under Cavia porcellus and in the assay on Rattus norvegicus were 77% and 50%, respectively. Moreover, the lowest concentration to inhibit growth in the assay on Helicobacter pylori [9] (MIC) was 0.025 µg/mL (≈ 0.0659 µM).

As to `CC(=O)NCc1cccc2c1OCCc1sc(N=C(N)N)nc1-2`, in the assay with Helicobacter pylori [4], the MIC was above 100 µg/mL.

Regarding `CC(=O)Nc1ccc2c(c1)-c1nc(N=C(N)N)sc1CCO2`, the MIC in the assay with Helicobacter pylori [4] was above 100 µg/mL.

In turn, `CC(=O)NCc1cccc(-c2csc(NC(=N)NCCOCc3ccccc3)n2)c1` showed an MIC with Helicobacter pylori [10] of 2.5 µg/mL (≈ 5.9 µM).

In the assay with Helicobacter pylori [11], `CC(=O)NCc1ccc2c(c1)-c1nc(N=C(N)N)sc1CCO2` yielded a minimum inhibitory concentration (MIC) of 50 µg/mL (≈ 151 µM).

In the case of `CC(=O)NCc1cccc(-c2csc(NC(=N)NCCNC(=O)c3ccccc3)n2)c1`, the minimum inhibitory concentration (MIC) in the assay on Helicobacter pylori [12] was found to be 23 µg/mL (≈ 52.7 µM).

“(2,5-Dihydroxy-4,7-dioxo-[1,3,2]dioxabismepan-5-yl)-acetic acid”: the MIC with Neisseria gonorrhoeae is 4.7 µg/mL; with Clostridioides difficile, 50 µg/mL; in the assay with Clostridium perfringens, above 100 µg/mL; against Neisseria meningitidis, 12.5 µg/mL; with Helicobacter pylori [2] it was 18 µg/mL; with Campylobacter jejuni [13], 7.4 µg/mL. Moreover, the MIC against Bacteroides fragilis [14] worked out at 50 µg/mL; in the assay with Helicobacter pylori [15] it was 8.7 µg/mL.

Turning to `CC(=O)NCc1ccc2c(c1)-c1nc(N=C(N)N)sc1CO2`, the MIC in the assay on Helicobacter pylori [16] is 62 µg/mL (≈ 195 µM).

`C/N=C(\N)Nc1nc(-c2cccc(CNC(C)=O)c2)cs1` came in with a minimal inhibitory concentration (MIC) with Helicobacter pylori [4] of 14.4 µg/mL (≈ 47.5 µM).

For the molecule `COc1ccccc1CC/N=C(\N)Nc1nc(-c2cccc(CNC(C)=O)c2)cs1`, the minimum inhibitory concentration (MIC) in the assay on Neisseria gonorrhoeae is above 100 µg/mL; in the assay on Clostridioides difficile, above 100 µg/mL; against Helicobacter pylori [17] it was 0.017 µg/mL (≈ 0.0401 µM); in the assay with Clostridium perfringens, above 100 µg/mL; against Bacteroides fragilis [18] it was above 100 µg/mL; with Neisseria meningitidis, above 100 µg/mL. In the assay with Campylobacter jejuni [19], this molecule registered an MIC of 20.5 µg/mL (≈ 48.4 µM). Further, the Inhibition in the assay listed under Cavia porcellus turned out to be 72%; with Rattus norvegicus, 58%.

Regarding `CC(=O)NCc1cccc(-c2csc(NC(=N)NCCO)n2)c1`, the MIC with Helicobacter pylori [6] came out at 20 µg/mL (≈ 60 µM).
